The subject of data set [1] is HL-60. In words: Cytotoxicity against human HL60 cells after 69 hrs by MTT assay. The format is functional, cell-based. The settings on record: HL-60, 69 h. In outline: (§1)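 Tumor lines from NCI, kept in RPMI 1640 with 10% FBS, 2 mM glutamine, penicillin/streptomycin, 37 °C, 5% CO2. Seeded at 0.7 × 10^5 cells/well (adherent) or 0.3 × 10^6 cells/well (suspension). Compounds at 0.078-5 µg/mL in DMSO (final below 0.1%), 69 h, then MTT 0.5 mg/mL for 3 h. Formazan dissolved in DMSO, A595. Triplicates; IC50 by nonlinear regression.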
A general note: Formazan colour is commonly taken as a measure of viable cells.

The subject of data set [2] is MDA-MB-435. As to the kind of experiment: Cytotoxicity against human MDA-MB-435 cells after 69 hrs by MTT assay. The format is functional, cell-based. To be noted: MDA-MB-435, 69 h. A digest of the protocol:
as §1

For data set [3], the system named is SF-295. In words: Cytotoxicity against human SF295 cells after 69 hrs by MTT assay. The format is functional, cell-based. To be noted: SF-295, 69 h. In outline:
as §1

Data set [4] concerns HCT-8. As to the kind of experiment: Cytotoxicity against human HCT8 cells after 69 hrs by MTT assay. The format is functional, cell-based. The settings on record: HCT-8, 69 h. A digest of the protocol: as §1
The test system of data set [5] is PBMC. As to the kind of experiment: Cytotoxicity against human PBMC after 72 hrs by alamar blue assay. The format is cell-based. A digest of the protocol: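 PBMC isolated from heparinized blood of healthy nonsmoking donors by Ficoll-Hypaque gradient. Cells at 3 × 10^5 cells/mL in RPMI 1640 with 20% FBS, 37 °C, 5% CO2, phytohemagglutinin 3% added at the start. Compounds added after 24 h at 0.078-5 µg/mL in DMSO (final below 0.1%), exposure 72 h. Alamar Blue added for the last 24 h; absorbance read at 570 and 595 nm, expressed as % reduced versus control.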

The nature of data set [6]: Hemolytic activity in mouse erythrocytes at 200 ug/ml after 1 hr by spectrophotometer. The format is ADME, cell-based. The settings on record: erythrocyte. A digest of the protocol: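 Mouse erythrocytes as a 2% suspension in 0.85% NaCl with 10 mM CaCl2. Compounds tested at 0.78-200 µg/mL; 1% DMSO served as negative control and 0.2% Triton X-100 set 100% hemolysis. After 1 h at room temperature and centrifugation, released hemoglobin in the supernatant measured at 540 nm absorbance.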

The term IC50 denotes the concentration that inhibits the measured activity by half. Lower therefore signals greater potency. `COc1cccc2c1C(=O)c1c(O)c3c(c(O)c1C2=O)C[C@@](O)(C(=O)CO)C[C@@H]3O[C@H]1C[C@H](N)[C@H](O)[C@H](C)O1` [DOXORUBICIN]: the IC50 in data set [1] was 0.05 µM; in data set [2] it was 1.67 µM; in data set [3], 0.37 µM; in data set [4] it was 0.09 µM; in data set [5], 0.5 µM.

Take `C=C1C(=O)[C@@]23CC[C@H]4[C@@](C)(CCC[C@]4(C)C(=O)O)[C@@H]2CC[C@@H]1C3`: the half-maximal inhibitory concentration (IC50) in data set [1] was 2 µM; in data set [2], 4.2 µM; in data set [3] it was 3.7 µM; in data set [4], 1.5 µM; in data set [5], > 10 µM. Besides, in data set [6], the Activity entry was “Not Active”.

Consider `C=C1C(=O)O[C@@]23CC[C@H]4[C@@](C)(CCC[C@]4(C)C(=O)O)[C@@H]2CC[C@@H]1C3` (relative stereo), for which the IC50 in data set [1] is 8.2 µM; in data set [2], > 10 µM; in data set [3] it was > 10 µM; in data set [4] it was 5.2 µM; in data set [5] it was > 10 µM. Moreover, the Activity result in data set [6] was “Not Active”.

Take `C=C(C(=O)OC)C1C[C@H](OC(C)=O)C2=C(CC[C@@H]3[C@@](C)(C(=O)OC)C(=O)CC[C@@]23C)[C@@H]1OC(C)=O` (relative stereo) [ABIETANE]: the IC50 in data set [1], in data set [2], in data set [3], in data set [4] and in data set [5] was > 10 µM throughout. In addition, the Activity entry in data set [6] is recorded as “Not Active”.

(Values after ChEMBL document CHEMBL1154309, “Cytotoxic diterpenoids from Croton argyrophylloides” (J Nat Prod, 2009).)
